Data taken from paper PMC5783483 (Molecular Medicine Reports, 2017).
Marks after values point to notes of the source that are not given here.

Key:
Format in all cases: in vivo, BALB/c/nu nude mice
Settings in all cases: Taxol 5 mg/kg injection twice per week
MX-1 xenograft = assay: Breast cancer MX-1 xenograft model
How it was run: (§1)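 Six-week-old female BALB/c/nu nude mice (15–16 g) bearing MX-1 or MX-1/T xenografts, housed at 25°C on a 12-h light/dark cycle. Mice were randomized into four groups of five once mean tumor volume reached 100–250 mm3. Read-outs were relative tumor volume T/C and excised tumor weight, as mean ± SD.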

MX-1/T xenograft = assay: Breast cancer MX-1/T xenograft model
How it was run: as §1

MCF-7 xenograft = assay: Breast cancer MCF-7 xenograft model
How it was run: (§2)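 Six-week-old female BALB/c/nu nude mice (16–22 g) bearing MCF-7 or MCF-7/T xenografts, housed at 25°C on a 12-h light/dark cycle. Mice were randomized into four groups of five at a mean tumor volume of 100–250 mm3. Read-outs were RTV T/C and excised tumor weight, as mean ± SD.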

MCF-7/T xenograft = assay: Breast cancer MCF-7/T xenograft model
How it was run: as §2

SMILES: CC(=O)O[C@H]1C(=O)[C@@]2(C)[C@H]([C@H](OC(=O)c3ccccc3)[C@]3(O)C[C@H](OC(=O)[C@H](O)[C@@H](NC(=O)c4ccccc4)c4ccccc4)C(C)=C1C3(C)C)[C@]1(OC(C)=O)CO[C@@H]1C[C@@H]2O [Taxol]
- Body weight Final (MX-1 xenograft; 13 days): 20.8 ± 2.2 g
- Relative tumor volume Treated/control ratio (MX-1 xenograft; 13 days): 55.56%
- Relative tumor volume x±SD (MX-1 xenograft; 13 days): 12.27±2.33^b
- Tumor volume Final (MX-1 xenograft; 13 days): 1,714.4±308.2^a mm3
- Tumor weight Inhibition (MX-1 xenograft; 13 days): 41.56%
- Tumor weight x±SD (MX-1 xenograft; 13 days): 0.94±0.20^a g
- Body weight Initial (MX-1 xenograft; before treatment): 16.0 ± 0.7 g
- Tumor volume Initial (MX-1 xenograft; before treatment): 140.2±13.3 mm3
- Body weight Final (MX-1/T xenograft; 13 days): 20.4 ± 0.9 g
- Relative tumor volume Treated/control ratio (MX-1/T xenograft; 13 days): 95.13%
- Relative tumor volume x±SD (MX-1/T xenograft; 13 days): 22.71±11.09
- Tumor volume Final (MX-1/T xenograft; 13 days): 2,183.1±1,091.0 mm3
- Tumor weight x±SD (MX-1/T xenograft; 13 days): 1.58 ± 0.79 g
- Body weight Initial (MX-1/T xenograft; before treatment): 15.6 ± 0.6 g
- Tumor volume Initial (MX-1/T xenograft; before treatment): 95.7±17.1 mm3
- Body weight Final (MCF-7 xenograft; 33 days): 22.8 ± 2.3 g
- Relative tumor volume Treated/control ratio (MCF-7 xenograft; 33 days): 6.75%
- Relative tumor volume x±SD (MCF-7 xenograft; 33 days): 0.34±0.22^a
- Tumor volume Final (MCF-7 xenograft; 33 days): 68.3±32.5^a mm3
- Tumor weight Inhibition (MCF-7 xenograft; 33 days): 96.36%
- Tumor weight x±SD (MCF-7 xenograft; 33 days): 0.04±0.02^a g
- Body weight Initial (MCF-7 xenograft; before treatment): 21.0 ± 1.6 g
- Tumor volume Initial (MCF-7 xenograft; before treatment): 227.4±74.6 mm3
- Body weight Final (MCF-7/T xenograft; 33 days): 17.5 ± 2.1 g
- Relative tumor volume x±SD (MCF-7/T xenograft; 33 days): 12.59±3.17
- Tumor volume Final (MCF-7/T xenograft; 33 days): 1,871.0±981.5 mm3
- Tumor weight x±SD (MCF-7/T xenograft; 33 days): 1.36 ± 0.48 g
- Body weight Initial (MCF-7/T xenograft; before treatment): 16.8 ± 1.9 g
- Tumor volume Initial (MCF-7/T xenograft; before treatment): 132.5±45.3 mm3
